Where “and” joins values, the source holds several entries; their conditions need not be identical. Identical values can stand only once.
Assays:
Rattus norvegicus [1] = species: Rattus norvegicus; experiment: Percent change of tumor area at 28 day of therapy at a dose of 1.9 mg in DMBA - induced hormone dependent mammary carcinoma in rat; format: functional
Outline: (§1)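 DMBA-induced, hormone-dependent mammary carcinoma in Sprague-Dawley rats. Dose is per kg body weight per day, given three times a week, sc, as suspension or solution in polyethylene glycol 400/H2O 1:1, for 4 weeks. Tumors were counted at start (B) and as new tumors (NT). Outcomes were scored as % complete remission (not palpable), partial remission, no change and progression, with % change in tumor area.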

[2] = Cell growth inhibition of MXT-ER+ breast cancer cells at a dose of 5.3 mg/kg ([…]); format: functional, organism-based; set-up: dose 5.3 mg/kg; details: Mus musculus, Cancer cell lines
Outline: (§2)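 MXT mammary carcinoma (hormone-dependent, ER+) in BDF1 mice. Doses given in olive oil, sc, three times a week, for 6 weeks. Median tumor weight was measured at the end of therapy and expressed as T/C %. Significance was by the Wilcoxon-Mann-Whitney U test.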

Rattus norvegicus [3] = species: Rattus norvegicus; experiment: Percent of tumors with complete remission at a dose of 1.9 mg in DMBA - induced, hormone dependent mammary carcinoma in rat; format: functional; outline: as §1
Rattus norvegicus [4] = species: Rattus norvegicus; experiment: Percent of tumors with progression at a dose of 1.9 mg in DMBA - induced hormone dependent mammary carcinoma in rat; format: functional; outline: as §1
[5] = Cell growth inhibition of MXT-ER+ breast cancer cells at a dose of 1.8 mg/kg (4.6 *10e-6 M/kg); format: functional, organism-based; set-up: dose 1.8 mg/kg; details: Mus musculus, Cancer cell lines; outline: as §2
Rattus norvegicus [6] = species: Rattus norvegicus; experiment: No. of tumors occurring at a dose of 1.9 mg in DMBA - induced hormone dependent mammary carcinoma in rat; format: functional; outline: as §1
Rattus norvegicus [7] = species: Rattus norvegicus; experiment: Percent of tumors with partial remission at a dose of 1.9 mg in DMBA - induced, hormone dependent mammary carcinoma in rat; format: functional; outline: as §1
Mus musculus [8] = experiment: Uterotrophic effect in BDF1 mouse at a dose of 0.6 mg/kg (1.5*10e-6 M/kg); format: functional, Uterus
Outline: (§3)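 Female BDF1 mice carrying MXT ER+ mammary carcinoma were dosed in olive oil, sc, three times a week, for 6 weeks. At the end of therapy, uterotropic effect = [uterus dry weight (mg)/body weight (g)] × 100, given as mean ± SD and as T/C % versus control. Significance was by the U test.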

[9] = Median tumor weight of MXT ER+ determined at the end of 6 week therapy at a dose of 0.6 mg/kg (1.5*10e-6 M/kg); format: functional, Mus musculus; outline: as §2
[10] = Cell growth inhibition of MXT-ER+ breast cancer cells at a dose of 0.6 mg/kg (1.5*10e-6 M/kg); format: functional, organism-based; set-up: dose 0.6 mg/kg; details: Mus musculus, Cancer cell lines; outline: as §2
Mus musculus [11] = species: Mus musculus; experiment: (§4) Uterotrophic effect in BDF1 mouse measured as([weight of uterus (mg)/body weight (g)] *100); format: functional; outline: as §3
Mus musculus [12] = experiment: Uterotrophic effect in BDF1 mouse at a dose of 1.8 mg/kg (4.6 *10e-6 M/kg); format: functional, Uterus; outline: as §3
Rattus norvegicus [13] = species: Rattus norvegicus; experiment: No. of tumors at the beginning of the test at dose of 1.9 in DMBA - induced, hormone dependent mammary carcinoma in 8 rat; format: functional; outline: as §1
[14] = Median tumor weight of MXT ER+ determined at the end of 6 week therapy at a dose of 5.3 mg/kg (1.4*10e-5 M/kg); format: functional, Mus musculus; outline: as §2
Rattus norvegicus [15] = species: Rattus norvegicus; experiment: Percent of tumors with no change at a dose of 1.9 mg in DMBA - induced hormone dependent mammary carcinoma in rat; format: functional; outline: as §1
[16] = Median tumor weight of MXT ER+ (mammary carcinoma) determined at the end of 6 week therapy at a dose of 0.6 mg/kg (1.5*10e-6 M/kg); format: functional, Mus musculus; outline: as §2
Rattus norvegicus [17] = species: Rattus norvegicus; experiment: Percent change of in body weight at 7 day of therapy at a dose of 1.9 mg in DMBA - induced hormone dependent mammary carcinoma in rat; format: functional
[18] = Cell growth inhibition of MXT-ER+ breast cancer cells at a dose of 8 mg; format: functional; details: Mus musculus; Cancer cell lines
Outline: (§5)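 Hormone-dependent MXT mammary carcinoma (ER+) model. Equimolar doses (2 × 10⁻⁵ M/kg) were given sc three times weekly (Mon, Wed, Fri) as a solution or suspension in polyethylene glycol 400/H₂O (1:1); some agents were given in olive oil. Median tumor weight was taken at the end of 6 weeks of therapy and given as T/C %. Significance was tested by the Wilcoxon-Mann-Whitney U test.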

Mus musculus [19] = species: Mus musculus; experiment: Median tumor weight of MXT ER+ (mammary carcinoma) determined at the end of 6 week therapy at a dose of 8 mg; format: functional
Outline: (§6)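 BDF1 mice with hormone-dependent MXT mammary carcinoma (ER+). Equimolar dosing at 2 × 10⁻⁵ M/kg, given sc in olive oil three times a week (Mon/Wed/Fri) for 6 weeks. Median tumor weight was taken at the end of therapy and compared with controls by the Wilcoxon–Mann–Whitney U test.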

Mus musculus [20] = species: Mus musculus; experiment: Uterotrophic effect in BDF1 mouse at a dose of 8 mg; format: functional, Uterus
Outline: (§7)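 Uterus of BDF1 mice in the MXT ER+ study. Equimolar dosing at 2 × 10⁻⁵ M/kg, sc in olive oil three times a week (Mon/Wed/Fri). Uterine response = [uterus dry weight (mg)/body weight (g)] × 100, determined at the end of the 6-week therapy; U test.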

[21] = Cell growth inhibition of MXT-ER+ breast cancer cells at a dose of 1.4 mg/kg (4.6*10e-6M/kg); format: functional, organism-based; set-up: dose 1.4 mg/kg; details: Mus musculus, Cancer cell lines
Outline: (§8)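 Hormone-dependent MXT mammary carcinoma in BDF₁ mice. Dosing was sc in water as vehicle: 1.4 mg/kg three times a week, and 4.2 mg/kg once per week. Median tumor weight was taken after 6 weeks of therapy and expressed as T/C %. Significance was tested by the Wilcoxon-Mann-Whitney U test.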

Mus musculus [22] = species: Mus musculus; experiment: as §4; format: functional, organism-based
Mus musculus [23] = experiment: Median tumor weight of MXT ER+ determined at the end of 6 week therapy ata dose of 2 mg/kg; format: functional, organism-based; set-up: dose 2 mg/kg; outline: as §6
Mus musculus [24] = experiment: Uterotrophic effect in BDF1 mouse at a dose of 4.2 mg/kg (1.4*10^-5 M/kg); format: functional, organism-based; set-up: dose 4.2 mg/kg; details: Uterus
Outline: (§9)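 BDF1 mice bearing MXT mammary carcinoma. Dosing sc in water once per week over a 6-week therapy. Median tumor weight and uterine index ([uterus dry weight (mg)/body weight (g)] × 100) were read at the end of therapy; U test (Wilcoxon, Mann, Whitney).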

Mus musculus [25] = experiment: Median tumor weight of MXT ER+ determined at the end of 6 week therapy at a dose of 4.2 mg/kg (1.4*10^-5 M/kg); format: functional, organism-based; set-up: dose 4.2 mg/kg; outline: as §9
[26] = Cell growth inhibition of MXT-ER+ breast cancer cells ata dose of 2 mg/kg; format: functional, organism-based; set-up: dose 2 mg/kg; details: Mus musculus; Cancer cell lines; outline: as §5
[27] = Cell growth inhibition of MXT-ER+ breast cancer cells at a dose of 4.2 mg/kg (1.4*10^-5 M/kg); format: functional, organism-based; set-up: dose 4.2 mg/kg; details: Mus musculus, Cancer cell lines; outline: as §8
MDA-MB-231 [28] = experiment: Incorporation of [3H]- thymidine into hormone independent MDA-MB-231 breast cancer cells; format: functional, cell-based; details: Homo sapiens
Mus musculus [29] = experiment: Median tumor weight MXT ER+ determined at the end of 6 week therapy at a dose of 1.4 mg/kg (4.6*10e-6M/kg); format: functional, organism-based; set-up: dose 1.4 mg/kg; outline: as §8
Mus musculus [30] = experiment: Uterotrophic effect in BDF1 mouse ata dose of 2 mg/kg; format: functional, organism-based; set-up: dose 2 mg/kg; details: Uterus; outline: as §7
MCF7S [31] = experiment: Incorporation of [3H]- thymidine in hormone dependent MCF-7 breast cancer cells; format: functional, cell-based; details: Homo sapiens
MDA-MB-231 [32] = experiment: Incorporation of [3H]- thymidine in hormone independent MDA-MB-231 breast cancer cells; format: functional, cell-based; details: Homo sapiens
Mus musculus [33] = experiment: Uterotrophic effect in BDF1 mouse at a dose of 1.4 mg/kg (4.6*10e-6M/kg); format: functional, organism-based; set-up: dose 1.4 mg/kg; details: Uterus
Outline: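 BDF1 mice bearing MXT mammary carcinoma. Dosing sc in water three times a week for 6 weeks. Uterine index = [uterus dry weight (mg)/body weight (g)] × 100 (± SD), read at the end of therapy; U test.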

[34] = Cell growth inhibition of MXT-ER- breast cancer cells ata dose of 2 mg/kg; format: functional, organism-based; set-up: dose 2 mg/kg; details: Mus musculus; Cancer cell lines
Outline: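 Hormone-independent MXT mammary carcinoma (ER−) in mice. Equimolar doses (2 × 10⁻⁵ M/kg) were given sc three times a week (Mon, Wed, Fri) in polyethylene glycol 400/H₂O (1:1), or in olive oil for some agents. Median tumor area was measured at the end of a 2-week therapy and expressed as T/C %.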

MCF7S [35] = experiment: Cell growth inhibition in hormone dependent MCF 7 breast cancer cells; format: functional, cell-based; details: Homo sapiens
MDA-MB-231 [36] = experiment: Cell growth inhibition in hormone independent MDA-MB-231 breast cancer cells; format: functional, cell-based; details: Homo sapiens

NC(c1c(Cl)cc(O)cc1Cl)C(N)c1c(Cl)cc(O)cc1Cl (stereo unspecified)
Change (Rattus norvegicus [1]): 154% | T/C [2]: < 12% | Tumors (Rattus norvegicus [3]): 11% | Tumors (Rattus norvegicus [4]): 78% | T/C [5]: < 12% | No. of tumors (Rattus norvegicus [6]): 3 | Tumors (Rattus norvegicus [7]): 4% | T/C (Mus musculus [8]): <158% | Med tumor weight [9]: 62.5 mg | T/C [10]: < 18% | Effect (Mus musculus [11]): 134 and 201 | T/C (Mus musculus [12]): 239% | No. of tumors (Rattus norvegicus [13]): 26 | Med tumor weight [14]: 61 mg | Tumors (Rattus norvegicus [15]): 7% | Med tumor weight [16]: 91.5 mg | Change (Rattus norvegicus [17]): -1.5%

CC/C(=C(\c1ccccc1)c1ccc(OCCN(C)C)cc1)c1ccccc1 [TAMOXIFEN]
T/C [18]: 3% | Med tumor weight (Mus musculus [19]): 16 mg | Effect (Mus musculus [11]): 72.3 | T/C (Mus musculus [20]): 80%

CISPLATIN
T/C [21]: 3% | Utreotropic effect (Mus musculus [22]): 96 and 100 | Med tumor weight (Mus musculus [23]): 15 mg | T/C (Mus musculus [24]): 118% | Med tumor weight (Mus musculus [25]): 222 mg | T/C [26]: 3% | T/C [27]: 44% | ED50 (MDA-MB-231 [28]): 0.32 µM | Med tumor weight (Mus musculus [29]): 15 mg | Effect (Mus musculus [11]): 95 | T/C (Mus musculus [30]): 114% | ED50 (MCF7S [31]): 0.11 µM | T/C (MCF7S [31]): 1% | T/C (MDA-MB-231 [32]): 17% | T/C (Mus musculus [33]): 114% | T/C [34]: 15% | ED50 (MCF7S [35]): 0.44 µM | T/C (MCF7S [35]): 11% | ED50 (MDA-MB-231 [36]): 0.24 µM | T/C (MDA-MB-231 [36]): 26%

Reference: ChEMBL document CHEMBL1123966, “Ring-substituted [1,2-bis(4-hydroxyphenyl)ethylenediamine]dichloroplatinum (II) complexes: compounds with a selective effect on the hormone-dependent mammary carcinoma” (1988)
